Laboratory results: ChEMBL document CHEMBL4330076, “Quinazolin-2,4-dione-Based Hydroxamic Acids as Selective Histone Deacetylase-6 Inhibitors for Treatment of Non-Small Cell Lung Cancer” (J Med Chem, 2019)

Columns and labels:
[1] = test system: A549; experiment: Cytotoxicity against human A549 cells after 72 hrs by MTT assay; format: functional, cell-based; details: A549, 72 h
In short: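 Human A549 lung cancer cells exposed to serial dilutions of inhibitor at 37 °C for 72 h. Cytotoxicity expressed as IC50.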

[2] = test system: Lewis lung carcinoma cell line; experiment: Induction of apoptosis in mouse LL/2 cells assessed as necrotic cells at 10 uM after 24 hrs by Annexin V/propidium iodide staining-based flow cytometric analysis (reference value: 7.3%); format: functional
[3] = test system: Lewis lung carcinoma cell line; experiment: Cytotoxicity against mouse LL/2 cells after 72 hrs by MTT assay; format: functional, cell-based
[4] = test system: Lewis lung carcinoma cell line; experiment: Cytotoxicity against mouse LL/2 cells at 10 uM after 72 hrs by MTT assay relative to control; format: functional; details: in the assay text read “at 10 nM” for “at 10 uM”
In short: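 Mouse LL/2 cells treated with inhibitor alone or combined with paclitaxel for 3 days. Viability measured by MTT assay relative to untreated control.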

[5] = test system: Lewis lung carcinoma cell line; experiment: Induction of alpha tubulin acetylation in mouse LL/2 cells at 10 uM after 24 hrs by Western blot analysis relative to control; format: functional
[6] = test system: Lewis lung carcinoma cell line; experiment: Induction of apoptosis in mouse LL/2 cells assessed as viable cells at 10 uM after 24 hrs by Annexin V/propidium iodide staining-based flow cytometric analysis (reference value: 82.3%); format: functional; details: read-out: Activity
[7] = test system: Lewis lung carcinoma cell line; experiment: Induction of apoptosis in mouse LL/2 cells assessed as early apoptotic cells at 10 uM after 24 hrs by Annexin V/propidium iodide staining-based flow cytometric analysis (reference value: 1.8%); format: functional
[8] = test system: Lewis lung carcinoma cell line; experiment: Induction of apoptosis in mouse LL/2 cells assessed as late apoptotic cells at 10 uM after 24 hrs by Annexin V/propidium iodide staining-based flow cytometric analysis (reference value: 8.7%); format: functional
[9] = test system: A549; experiment: Induction of apoptosis in human A549 cells assessed as viable cells at 10 uM after 24 hrs by Annexin V/propidium iodide staining-based flow cytometric analysis (reference value: 96.2%); format: functional; details: A549, 24 h, read-out: Activity
[10] = test system: A549; experiment: Induction of apoptosis in human A549 cells assessed as early apoptotic cells at 10 uM after 24 hrs by Annexin V/propidium iodide staining-based flow cytometric analysis (reference value: 1.2%); format: functional
[11] = test system: A549; experiment: Induction of apoptosis in human A549 cells assessed as late apoptotic cells at 10 uM after 24 hrs by Annexin V/propidium iodide staining-based flow cytometric analysis (reference value: 1.6%); format: functional
[12] = test system: A549; experiment: Induction of apoptosis in human A549 cells assessed as necrotic cells at 10 uM after 24 hrs by Annexin V/propidium iodide staining-based flow cytometric analysis (reference value: 1.1%); format: functional
[13] = target: Histone deacetylase 1 (Homo sapiens, UniProt Q13547); experiment: Inhibition of human full-length recombinant HDAC1 expressed in baculovirus infected Sf9 insect cells using fluorogenic peptide RHKKAc as substrate after 2 hrs
In short: (§1)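 Run by an outside contract lab. IC50 was obtained from 10-point dose-response curves using threefold serial dilutions of compound from the top concentration.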

[14] = target: T1, Protein deacetylase HDAC6 (Homo sapiens, UniProt Q9UBN7); experiment: Inhibition of human full-length recombinant HDAC6 expressed in baculovirus infected Sf9 insect cells using fluorogenic peptide RHKKAc as substrate after 2 hrs
T1 sequence (Q9UBN7 whole entry): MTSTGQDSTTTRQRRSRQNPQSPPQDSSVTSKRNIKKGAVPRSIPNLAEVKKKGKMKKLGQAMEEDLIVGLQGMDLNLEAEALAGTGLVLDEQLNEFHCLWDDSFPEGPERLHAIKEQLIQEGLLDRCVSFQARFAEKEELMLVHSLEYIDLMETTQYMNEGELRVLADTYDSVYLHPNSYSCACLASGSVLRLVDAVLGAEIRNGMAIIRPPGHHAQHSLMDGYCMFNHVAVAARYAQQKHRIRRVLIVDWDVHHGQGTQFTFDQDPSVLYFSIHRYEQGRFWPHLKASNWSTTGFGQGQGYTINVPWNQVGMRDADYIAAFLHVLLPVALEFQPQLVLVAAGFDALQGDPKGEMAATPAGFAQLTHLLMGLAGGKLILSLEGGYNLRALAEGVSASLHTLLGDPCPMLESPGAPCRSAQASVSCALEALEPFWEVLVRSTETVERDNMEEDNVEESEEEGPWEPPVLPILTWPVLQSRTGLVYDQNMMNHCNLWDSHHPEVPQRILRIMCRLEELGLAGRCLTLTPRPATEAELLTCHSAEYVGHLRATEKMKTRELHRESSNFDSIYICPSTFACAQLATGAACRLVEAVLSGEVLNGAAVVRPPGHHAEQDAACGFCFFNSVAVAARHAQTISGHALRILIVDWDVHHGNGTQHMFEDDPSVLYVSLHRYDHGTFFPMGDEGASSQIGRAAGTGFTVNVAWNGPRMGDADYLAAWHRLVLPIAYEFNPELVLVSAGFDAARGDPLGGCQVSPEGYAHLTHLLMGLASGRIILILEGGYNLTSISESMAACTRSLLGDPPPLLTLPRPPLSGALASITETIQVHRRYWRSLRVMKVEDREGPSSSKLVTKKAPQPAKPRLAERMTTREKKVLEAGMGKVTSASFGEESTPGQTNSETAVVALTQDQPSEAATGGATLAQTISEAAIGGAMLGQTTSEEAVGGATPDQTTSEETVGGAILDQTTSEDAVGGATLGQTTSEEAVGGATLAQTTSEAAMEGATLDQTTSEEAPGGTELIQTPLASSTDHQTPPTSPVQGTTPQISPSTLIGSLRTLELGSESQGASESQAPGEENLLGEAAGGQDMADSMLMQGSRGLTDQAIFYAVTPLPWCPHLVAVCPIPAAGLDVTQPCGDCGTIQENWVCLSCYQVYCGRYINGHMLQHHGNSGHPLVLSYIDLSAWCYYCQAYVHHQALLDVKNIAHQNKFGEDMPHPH

[15] = target: T2, Histone deacetylase 8 (Homo sapiens, UniProt Q9BY41); experiment: Inhibition of human full-length recombinant HDAC8 expressed in baculovirus infected Sf9 insect cells using fluorogenic peptide RHKAcKAc as substrate after 2 hrs
T2 sequence (Q9BY41 whole entry): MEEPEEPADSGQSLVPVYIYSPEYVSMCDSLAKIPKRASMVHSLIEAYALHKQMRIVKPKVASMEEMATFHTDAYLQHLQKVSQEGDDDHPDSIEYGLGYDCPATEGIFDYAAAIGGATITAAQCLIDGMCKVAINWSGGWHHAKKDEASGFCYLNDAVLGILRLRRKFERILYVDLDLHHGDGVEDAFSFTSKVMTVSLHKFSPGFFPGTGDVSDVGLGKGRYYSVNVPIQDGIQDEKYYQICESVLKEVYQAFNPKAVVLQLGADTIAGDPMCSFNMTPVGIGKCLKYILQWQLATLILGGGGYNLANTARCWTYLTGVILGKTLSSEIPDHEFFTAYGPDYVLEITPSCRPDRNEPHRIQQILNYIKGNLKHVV

[16] = target: T3, Histone deacetylase 11 (Homo sapiens, UniProt Q96DB2); experiment: Inhibition of human full-length recombinant HDAC11 expressed in baculovirus infected Sf9 insect cells using fluorogenic peptide RHKKAc as substrate after 2 hrs; in short: as §1
T3 sequence (Q96DB2 whole entry): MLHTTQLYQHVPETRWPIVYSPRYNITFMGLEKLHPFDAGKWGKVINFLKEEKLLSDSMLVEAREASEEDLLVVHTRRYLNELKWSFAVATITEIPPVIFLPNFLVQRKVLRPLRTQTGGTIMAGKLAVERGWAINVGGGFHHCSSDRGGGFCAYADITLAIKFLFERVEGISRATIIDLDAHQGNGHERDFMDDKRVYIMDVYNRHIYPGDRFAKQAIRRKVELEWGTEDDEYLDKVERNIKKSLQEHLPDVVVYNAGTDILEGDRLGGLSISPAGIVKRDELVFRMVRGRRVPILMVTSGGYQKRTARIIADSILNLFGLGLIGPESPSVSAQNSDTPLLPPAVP

[17] = target: T1, Protein deacetylase HDAC6; experiment: Inhibition of human full-length recombinant HDAC6 expressed in baculovirus infected Sf9 insect cells using Boc-Lys (Ac)-AMC as substrate preincubated for 10 mins followed by substrate addition and measured after 30 mins by fluorescence assay
[18] = target: T1, Protein deacetylase HDAC6; experiment: Inhibition of human HDAC6 CD2 expressed in Escherichia coli BL21 (RIL) using Boc-Lys (Ac)-AMC as substrate preincubated for 10 mins followed by substrate addition and measured after 30 mins by fluorescence assay
[19] = AUC (0 to 24 hrs) in C57BL/6 mouse lung at 40 mg/kg, po administered via gavage by LC-MS/MS analysis; format: ADME, organism-based; set-up: time < 24 hr, dose 40 mg/kg, route oral; details: in vivo
[20] = AUC (0 to 24 hrs) in C57BL/6 mouse liver at 40 mg/kg, po administered via gavage by LC-MS/MS analysis; format: ADME, organism-based; set-up: dose 40 mg/kg, time < 24 hr, route oral; details: in vivo
[21] = AUC (0 to 24 hrs) in C57BL/6 mouse kidney at 40 mg/kg, po administered via gavage by LC-MS/MS analysis; format: ADME, organism-based; set-up: time < 24 hr, dose 40 mg/kg, route oral; details: in vivo
[22] = AUC (0 to 24 hrs) in C57BL/6 mouse plasma at 40 mg/kg, po administered via gavage by LC-MS/MS analysis; format: ADME, organism-based; set-up: time < 24 hr, dose 40 mg/kg, route oral; details: in vivo

Sequence of Histone deacetylase 1 (Q13547 whole entry): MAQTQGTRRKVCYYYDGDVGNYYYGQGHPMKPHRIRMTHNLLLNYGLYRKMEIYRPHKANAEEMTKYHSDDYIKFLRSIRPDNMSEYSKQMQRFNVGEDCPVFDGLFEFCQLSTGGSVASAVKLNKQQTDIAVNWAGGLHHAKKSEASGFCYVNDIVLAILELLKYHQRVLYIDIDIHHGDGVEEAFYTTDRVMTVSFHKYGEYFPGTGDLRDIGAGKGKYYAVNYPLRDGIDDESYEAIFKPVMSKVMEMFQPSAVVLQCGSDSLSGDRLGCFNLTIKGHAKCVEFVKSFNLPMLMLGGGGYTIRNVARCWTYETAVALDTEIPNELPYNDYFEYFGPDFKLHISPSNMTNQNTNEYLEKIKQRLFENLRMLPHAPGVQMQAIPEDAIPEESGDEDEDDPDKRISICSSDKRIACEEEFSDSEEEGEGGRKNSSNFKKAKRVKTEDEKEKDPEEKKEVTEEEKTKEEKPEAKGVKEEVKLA

SMILES	IC50 [13]	IC50 [14]	IC50 [16]	IC50 [1]	also measured
O=C(NO)c1ccc(Cn2c(=O)n(CCc3ccccc3)c(=O)c3ccc(F)cc32)cc1	–	–	–	3920 nM	–
CC(=O)O[C@H]1C(=O)[C@@]2(C)[C@H]([C@H](OC(=O)c3ccccc3)[C@]3(O)C[C@H](OC(=O)[C@H](O)[C@@H](NC(=O)c4ccccc4)c4ccccc4)C(C)=C1C3(C)C)[C@]1(OC(C)=O)CO[C@@H]1C[C@@H]2O [PACLITAXEL]	–	–	–	–	Activity [2]: 6.9%; IC50 [3]: 10 nM; Activity [4]: 20%; fold change (FC) [5]: 7.28; viability at 10 µM [6]: 73.4%; Activity [7]: 4%; Activity [8]: 15.9%; viability at 10 µM [9]: 94.9%; Activity [10]: 2.9%; Activity [11]: 1.2%; Activity [12]: 1%
O=C(NO)c1ccc(Cn2c(=O)n(CCc3ccccc3)c(=O)c3cccnc32)cc1	–	29 nM	–	2840 nM	Ki [17]: 3.89 nM; Ki [18]: 4.5 nM
O=C(NO)c1cc(Cn2c(=O)n(CCc3ccccc3)c(=O)c3ccccc32)cs1	> 10000 nM	–	> 10000 nM	–	–
O=C(NO)c1ccc(Cn2c(=O)n(CCc3ccc(F)cc3)c(=O)c3ccccc32)cc1	–	–	–	3650 nM	–
O=C(NO)c1cccc(Cn2c(=O)n(CCc3ccccc3)c(=O)c3ccccc32)c1	> 10000 nM	4630 nM	> 10000 nM	–	–
O=C(CCCCCCNC(=O)c1cnc(N(c2ccccc2)c2ccccc2)nc1)NO [RICOLINOSTAT]	–	–	–	7700 nM	AUC [19]: 622 ng·h/g; AUC [20]: 1442 ng·h/g; AUC [21]: 2493 ng·h/g; AUC [22]: 308 ng·h/g
O=C(NO)c1ccc(Cn2c(=O)n(CCc3ccccc3)c(=O)c3ccccc32)s1	22900 nM	20 nM	19800 nM	13500 nM	IC50 [15]: 97 nM
O=C(NO)c1ccc(Cn2c(=O)n(CCc3ccccc3)c(=O)c3cc(F)ccc32)cc1	–	–	–	12200 nM	–
O=C(CCCCCCC(=O)Nc1ccccc1)NO [VORINOSTAT]	–	–	–	2240 nM	–

The next lines start with results.

IC50 [13]	IC50 [14]	IC50 [16]	SMILES	IC50 [1]	also measured
12700 nM	24 nM	–	O=C(NO)c1ccc(Cn2c(=O)n(CCc3cccc(C(F)(F)F)c3)c(=O)c3ccccc32)cc1	6030 nM	IC50 [15]: 1760 nM
7370 nM	20 nM	13800 nM	COc1ccc(CCn2c(=O)c3ccccc3n(Cc3ccc(C(=O)NO)cc3)c2=O)cc1	–	IC50 [15]: 1150 nM
–	32 nM	–	O=C(NO)c1ccc(Cn2c(=O)n(CCc3ccccc3)c(=O)c3ccc(O)cc32)cc1	–	–
9080 nM	5 nM	11300 nM	O=C(NO)c1ccc(Cn2c(=O)n(CCc3ccc(O)cc3)c(=O)c3ccccc32)cc1	–	IC50 [15]: 845 nM
–	22 nM	–	O=C(NO)c1ccc(Cn2c(=O)n(CCc3ccccc3)c(=O)c3ccc(Cl)cc32)cc1	–	–
–	12 nM	–	COc1ccccc1CCn1c(=O)c2ccccc2n(Cc2ccc(C(=O)NO)cc2)c1=O	11800 nM	Ki [17]: 2.1 nM; Ki [18]: 2.6 nM
